Test results: publication PMC5575927 (ACS chemical biology, 2017)
Where a SMILES comes first, the peptide text is derived from it. The star is where a group is joined. AMC = Cc1cc(=O)oc2cc(N*)ccc12; Boc = CC(C)(C)OC(=O)*

Tests used:
PmC11 [1] = assay: E64 inhibition of PmC11 proteolytic activity; format: biochemical, Parabacteroides merdae; conditions: 4-fold excess of E64; Figure S5B
clostripain = conditions: rather than covalently modifying the catalytic cysteine; ref [38],[39]; cited from earlier work
PmC11 [2] = assay: Michaelis-Menten kinetics of fluorogenic AMC substrate hydrolysis; format: biochemical, Parabacteroides merdae; conditions: 25 nM PmC11; PBS (pH 7.4), 5 mM DTT, 0.1 mM EDTA, 1 mM CaCl2, 0.1% CHAPS; 25 °C
In short: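 Recombinant His6-tagged WT PmC11 was expressed in E. coli, self-matured, and purified by Ni-NTA and anion exchange. Reactions were started by adding Ac-VLTK-AMC at 400 pM to 400 μM. Fluorescence (excitation 355 nm, emission 460 nm) was read every 20 s for 25 min. KM and kcat were obtained by Michaelis-Menten fitting of hydrolysis rates.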

PmC11 [3] = target: PmC11 (Parabacteroides merdae, UniProt A0A9Q4WVB1); format: biochemical
In short: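 Recombinant His6-tagged WT PmC11 was expressed in E. coli BL21DE3pLysS, self-matured during expression, and purified by Ni-NTA then anion exchange. Test compound was applied at decreasing amounts from 5 μM to 10 nM during the 30 min preincubation. IC50 was derived from the rate of substrate hydrolysis measured after substrate addition.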

PmC11 [4] = conditions: ref [16]; cited from earlier work

Compound: CC(C)C[C@H](NC(=O)[C@H]1O[C@@H]1C(=O)O)C(=O)NCCCCN=C(N)N (relative stereo) [E64, L-trans-Epoxysuccinyl-leucylamido(4-guanidino)butane]
- loss of proteolytic activity (PmC11 [1]): 30%
- manner of clostripain inhibition (in words) (clostripain): reversible competitive

Compound: CC(=O)N[C@H](C(=O)N[C@@H](CC(C)C)C(=O)N[C@H](C(=O)N[C@@H](CCCCN)C(=O)Nc1ccc2c(C)cc(=O)oc2c1)[C@@H](C)O)C(C)C [Ac-VLTK-AMC] (Ac-VLTK-{AMC})
- kcat/KM (catalytic efficiency) (PmC11 [2]): 1.6 x 10^5 s^−1M^−1

Compound: CC(=O)N[C@H](C(=O)N[C@@H](CC(C)C)C(=O)N[C@H](C(=O)N[C@@H](CCCCN)C(=O)COC(=O)c1c(C)cccc1C)[C@@H](C)O)C(C)C [Ac-VLTK-AOMK, acetyl-Val-Leu-Thr-Lys acyloxymethyl ketone (2,6-dimethylbenzoic acid-derived acyloxy leaving group)]
- IC50 (PmC11 [3]): < 25 nM

Compound: Cc1cc(=O)oc2cc(NC(=O)C(CCCN=C(N)N)NC(=O)c3ccccc3)ccc12.Cl (stereo not shown) [Bz-Arg-AMC]
- hydrolysis by PmC11 (in words) (PmC11 [4]): hydrolyze

Compound: Boc-Val-Leu-Lys-{AMC}
- hydrolysis by PmC11 (in words) (PmC11 [4]): hydrolyze

Compound: Z-Gly-Gly-Arg-AMC
- hydrolysis by PmC11 (in words) (PmC11 [4]): hydrolyze
